Here are results for two compounds from ChEMBL document CHEMBL2413060, “Synthesis, biological evaluation and molecular docking studies of some pyrimidine derivatives” (2013).

Converted amounts (≈) assume the structure as drawn.

Holding throughout (format): functional
Test [1] relates to Staphylococcus aureus. As to the kind of experiment: Antibacterial activity against Staphylococcus aureus ATCC 6538P after 24 hrs by two-fold serial dilution method. The gist of the method:
(§1)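 Two-fold serial broth dilution in sterile nutrient broth at 500, 250, 125, 62.5, 31.25, 15.63, 7.82 and 3.91 µg/ml, with dimethylformamide ≤2.5%. Organisms were pre-grown 24 h in broth, and 0.1 ml inoculum was added per 5 ml tube. Tubes were incubated at 37°C, 24 h for bacteria and 48 h for fungi. MIC was taken as the lowest concentration giving no turbidity.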

For test [2], the system named is NCI/ADR-RES. As to the kind of experiment: Cytotoxicity against human NCI/ADR-RES cells assessed as growth inhibition at 10 uM. The note with it: read-out: GI. Summed up: (§2)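 Single-dose screen on human tumour cell lines. Growth of treated cells is expressed as percent of untreated growth, plotted as a mean graph, and reported as percent growth inhibition.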
The test system of test [3] is HCC 2998. The test is described as follows: Cytotoxicity against human HCC2998 cells assessed as growth inhibition at 10 uM. The conditions noted are these: read-out: GI.
Test [4] relates to Candida albicans. As to the kind of experiment: Antifungal activity against Candida albicans ATCC 2091 assessed as diameter of inhibition zone at 1 mg/ml after 48 hrs by cup diffusion method (reference value: 22 mm). The note with it: ATCC 2091, 48 h, read-out: DIZ.
The subject of test [5] is Pseudomonas aeruginosa. The test is described as follows: Antibacterial activity against Pseudomonas aeruginosa ATCC 9027 assessed as diameter of inhibition zone at 1 mg/ml after 24 hrs by cup diffusion method (reference value: 16 mm). The note with it: ATCC 9027, 24 h, read-out: DIZ.
Test [6] has as its system Staphylococcus aureus. As to the kind of experiment: Antibacterial activity against Staphylococcus aureus ATCC 6538P after 24 hrs by two-fold serial dilution method relative to ampicillin.
Test [7] deals with Shigella flexneri. The test is described as follows: Antibacterial activity against Shigella flexneri ATCC 15391 assessed as diameter of inhibition zone at 1 mg/ml after 24 hrs by cup diffusion method (reference value: 17 mm). The note with it: ATCC 15391, 24 h, read-out: DIZ.
For test [8], the system named is Staphylococcus aureus. The test is described as follows: Antibacterial activity against Staphylococcus aureus ATCC 6538P assessed as diameter of inhibition zone at 1 mg/ml after 24 hrs by cup diffusion method (reference value: 15 mm). The conditions noted are these: read-out: DIZ.
In test [9] the test system is Pseudomonas aeruginosa. The test is described as follows: Antibacterial activity against Pseudomonas aeruginosa ATCC 9027 after 24 hrs by two-fold serial dilution method relative to ofloxacin.
Test [10] deals with Malme-3M. As to the kind of experiment: Cytotoxicity against human MALME-3M cells assessed as growth inhibition at 10 uM. The conditions noted are these: read-out: GI.
Test [11] has as its system SR. As to the kind of experiment: Cytotoxicity against human SR cells assessed as growth inhibition at 10 uM. The conditions noted are these: read-out: GI. Summed up:
as §2

Test [12] relates to SF-295. As to the kind of experiment: Cytotoxicity against human SF295 cells assessed as growth inhibition at 10 uM. The conditions noted are these: read-out: GI. The gist of the method: as §2
Test [13] in a line: Cytotoxicity against human EKVX cells assessed as growth inhibition at 10 uM. The conditions noted are these: read-out: GI.
Test [14] relates to IGROV-1. As to the kind of experiment: Cytotoxicity against human IGROV1 cells assessed as growth inhibition at 10 uM. The note with it: read-out: GI.
In test [15] the test system is Shigella flexneri. As to the kind of experiment: Antibacterial activity against Shigella flexneri ATCC 15391 after 24 hrs by two-fold serial dilution method relative to ofloxacin.
For test [16], the system named is NCI-H460. The test is described as follows: Cytotoxicity against human NCI-H460 cells assessed as growth inhibition at 10 uM. The note with it: read-out: GI. The gist of the method:
as §2

The test system of test [17] is HOP-92. As to the kind of experiment: Cytotoxicity against human HOP92 cells assessed as growth inhibition at 10 uM. The note with it: read-out: GI.
Test [18] deals with T47D. The test is described as follows: Cytotoxicity against human T47D cells assessed as growth inhibition at 10 uM. The conditions noted are these: read-out: GI. The gist of the method:
as §2

In test [19] the test system is HOP-62. As to the kind of experiment: Cytotoxicity against human HOP62 cells assessed as growth inhibition at 10 uM. The conditions noted are these: read-out: GI.
Test [20] has as its system M14. As to the kind of experiment: Cytotoxicity against human M14 cells assessed as growth inhibition at 10 uM. The note with it: read-out: GI.
Test [21] relates to SK-MEL-2. The test is described as follows: Cytotoxicity against human SK-MEL-2 cells assessed as growth inhibition at 10 uM. The note with it: read-out: GI. Summed up: as §2
Test [22] deals with MCF7. The test is described as follows: Cytotoxicity against human MCF7 cells assessed as growth inhibition at 10 uM. The conditions noted are these: read-out: GI. The gist of the method: as §2
The subject of test [23] is NCI-H522. The test is described as follows: Cytotoxicity against human NCI-H522 cells assessed as growth inhibition at 10 uM. The note with it: read-out: GI. The gist of the method:
as §2

Test [24] has as its system SK-OV-3. As to the kind of experiment: Cytotoxicity against human SKOV3 cells assessed as growth inhibition at 10 uM. The conditions noted are these: read-out: GI. The gist of the method: as §2
The subject of test [25] is Shigella flexneri. The test is described as follows: Antibacterial activity against Shigella flexneri ATCC 15391 after 24 hrs by two-fold serial dilution method. The conditions noted are these: ATCC 15391, 24 h. The gist of the method:
as §1

In test [26] the test system is SNB-75. As to the kind of experiment: Cytotoxicity against human SNB75 cells assessed as growth inhibition at 10 uM. The note with it: read-out: GI. Summed up: as §2
The subject of test [27] is A498. The test is described as follows: Cytotoxicity against human A498 cells assessed as growth inhibition at 10 uM. The conditions noted are these: read-out: GI.
Test [28] concerns RPMI-8226. As to the kind of experiment: Cytotoxicity against human RPMI8226 cells assessed as growth inhibition at 10 uM. The conditions noted are these: read-out: GI. The gist of the method:
as §2

In test [29] the test system is TK-10. As to the kind of experiment: Cytotoxicity against human TK10 cells assessed as growth inhibition at 10 uM. The note with it: read-out: GI. The gist of the method:
(§3)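 Single-dose screen in a sixty-cell human tumour line panel; percent growth of treated cells relative to untreated was read and reported as percentage growth inhibition, shown as a mean graph. Compounds meeting the threshold inhibition criteria went on to five-dose testing.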

In test [30] the test system is CAKI-1. As to the kind of experiment: Cytotoxicity against human Caki1 cells assessed as growth inhibition at 10 uM. The note with it: read-out: GI.
Test [31] relates to PC-3. The test is described as follows: Cytotoxicity against human PC3 cells assessed as growth inhibition at 10 uM. The conditions noted are these: read-out: GI. Summed up:
as §2

The test system of test [32] is CCRF-CEM. The test is described as follows: Cytotoxicity against human CCRF-CEM cells assessed as growth inhibition at 10 uM. The conditions noted are these: read-out: GI.
The test system of test [33] is UACC-62. The test is described as follows: Cytotoxicity against human UACC62 cells assessed as growth inhibition at 10 uM. The conditions noted are these: read-out: GI. Summed up: as §3

In general, MIC refers to the lowest concentration found to suppress growth. A lower MIC goes with a more susceptible organism. The compound `CSc1nc(-c2ccco2)c(C#N)c(=O)n1C` had an MIC in [1] of 125 µg/mL (≈ 506 µM). Besides, the inhibition of growth at 10 µM is 48.8% in test [2] and 98.4% in [3]. The zone of inhibition at 1000 µg/mL in test [4] turned out to be 22 mm; in test [5], 17 mm; in test [7], 17 mm; in test [8] it was 19 mm. In test [6], this compound returned an Activity of 50%.
Consider `N#Cc1c(N2CCOCC2)nc(=S)[nH]c1-c1ccco1`, for which the Activity in test [9] and in test [15] was 60% in each case. The inhibition of growth at 10 µM in [10] was 97.8%; in test [11], 82.2%; in test [12], 52.6%; in test [13], 51.2%; in test [14] it was 79.3%; in [2], 59.8%. The inhibition of growth at 10 µM in test [3] was 121%; in [16], 49.9%; in test [17] it was 112%; in [18], 81.1%; in test [19], 64.2%; in test [20] it was 60.2%. Also, the inhibition of growth at 10 µM in test [21] came out at 63%; in test [22] it was 73.3%; in [23], 50.4%; in test [24] it was 45%; in test [26], 84.1%; in test [27], 101%. The inhibition of growth at 10 µM in test [28] was determined as 57%; in [29] it was 52.9%; in [30], 41.8%; in test [31], 57.4%; in test [32], 50.4%; in [33], 56.7%. Also, the zone of inhibition at 1000 µg/mL amounted to 22 mm in [4], 16 mm in test [5], 22 mm in test [7] and 15 mm in test [8]. The compound further registered an MIC in test [25] of 125 µg/mL (≈ 434 µM).
